Reference: ChEMBL document CHEMBL1156039, “Nonpeptide urotensin-II receptor antagonists: a new ligand class based on piperazino-phthalimide and piperazino-isoindolinone subunits” (J Med Chem, 2009)
The source made the active and inactive calls. The rule behind the calls is not given here. Where a SMILES comes first, the peptide text is derived from it. Bridges are numbered along the chain shown (N, C = ends). [ ]: non-standard residue; d: D form. 2Nal = N[C@@H](Cc1ccc2ccccc2c1)C(=O)O

How the values were obtained:
Urotensin-2 receptor [1] = biological target: T1, Urotensin-2 receptor (Rattus norvegicus, UniProt P49684); assay: Antagonist activity at rat urotensin 2 receptor expressed in CHOK1 cells assessed as inhibition of urotensin 2-induced intracellular calcium mobilization after 1 hr by FLIPR assay; type: functional, cell-based, CHO-K1
T1 sequence (P49684 whole entry): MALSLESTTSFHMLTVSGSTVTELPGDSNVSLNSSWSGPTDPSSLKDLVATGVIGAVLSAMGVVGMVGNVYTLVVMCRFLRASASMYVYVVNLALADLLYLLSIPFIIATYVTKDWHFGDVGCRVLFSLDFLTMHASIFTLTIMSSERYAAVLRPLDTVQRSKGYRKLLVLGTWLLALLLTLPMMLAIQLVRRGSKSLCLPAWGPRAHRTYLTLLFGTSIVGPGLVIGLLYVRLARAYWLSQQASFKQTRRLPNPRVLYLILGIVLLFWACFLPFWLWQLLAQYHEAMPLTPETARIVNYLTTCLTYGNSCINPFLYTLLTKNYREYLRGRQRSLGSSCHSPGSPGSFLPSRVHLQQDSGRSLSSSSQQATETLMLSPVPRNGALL
Summary of the method: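 Stable CHO-K1 line expressing rat UT, selected with G418 and seeded 24 h ahead. Cells loaded with calcium dye for 1 h at 37 °C in HBSS/20 mM HEPES/0.1% BSA/2.5 mM probenecid, pH 7.4. Compound preincubated 10 min, then agonist added: goby U-II 0.1 nM or peptide agonist 0.3 or 1 nM. FLIPR calcium read at 23 °C; N = 2-6.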

Urotensin-2 receptor [2] = biological target: T2, Urotensin-2 receptor (Homo sapiens, UniProt Q9UKP6); assay: Displacement of [125I]urotensin 2 from urotensin 2 receptor in human RMS13 cells by scintillation proximity assay; type: cell-based
T2 sequence (Q9UKP6 whole entry): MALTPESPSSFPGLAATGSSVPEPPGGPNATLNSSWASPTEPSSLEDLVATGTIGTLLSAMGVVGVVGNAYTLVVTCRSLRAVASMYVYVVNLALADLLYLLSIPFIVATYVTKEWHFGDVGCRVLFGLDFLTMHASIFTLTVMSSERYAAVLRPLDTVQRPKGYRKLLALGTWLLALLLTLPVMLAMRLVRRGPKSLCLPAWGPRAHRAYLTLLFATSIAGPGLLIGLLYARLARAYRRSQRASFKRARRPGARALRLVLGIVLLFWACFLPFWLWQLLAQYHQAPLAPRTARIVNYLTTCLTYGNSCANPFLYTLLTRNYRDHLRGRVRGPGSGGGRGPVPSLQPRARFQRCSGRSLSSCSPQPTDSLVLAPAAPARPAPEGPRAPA

Urotensin-2 receptor [3] = biological target: T2, Urotensin-2 receptor; assay: Antagonist activity at urotensin 2 receptor in human RMS13 cells assessed as inhibition of urotensin 2-induced intracellular calcium mobilization after 1 hr by FLIPR assay; type: functional, cell-based
Summary of the method: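 Human rhabdomyosarcoma (RMS13) cells expressing endogenous UT. Inhibition of U-II-driven calcium mobilization measured by FLIPR; N = 2-6.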

[4] = Half life in human liver microsomes; type: ADME, Microsome
[5] = Oral bioavailability in rat; type: ADME, organism-based; settings: in vivo
[6] = Half life in rat; type: ADME, organism-based; settings: in vivo
Urotensin-2 receptor [7] = biological target: T1, Urotensin-2 receptor; assay: Antagonist activity at rat urotensin 2 receptor expressed in CHOK1 cells assessed as inhibition of urotensin 2-induced intracellular calcium mobilization after 10 min by FLIPR assay
Urotensin-2 receptor [8] = biological target: T1, Urotensin-2 receptor; assay: Displacement of [125I]urotensin 2 from rat urotensin 2 receptor expressed in CHOK1 cells by scintillation proximity assay; type: cell-based, CHO-K1
Summary of the method: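 Membranes from CHO cells stably expressing rat UT were precoupled to WGA-coated SPA beads (15 μg membrane/mg beads, 30 min, room temperature) in 50 mM Tris-HCl, 5 mM MgCl2, 0.1% BSA, pH 7.4. Final conditions: 1.0 mg beads per well, 0.17 nM [125I]-[Tyr]-rat U-II, and varied compound concentrations, shaken 3 h at 22 °C. Nonspecific binding was defined with 1 μM rat U-II.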

Rattus norvegicus [9] = assay: Inhibition of ear flushing in Sprague-Dawley rat ear-flush model assessed as complete attenuation of urotensin 2-induced increase in ear pinna temperature at 10 mg/kg, iv administered 15 mins prior to urotensin 2 challenge; type: functional, organism-based; set-up: dose 10 mg/kg
Rattus norvegicus [10] = assay: Inhibition of ear flushing in Sprague-Dawley rat ear-flush model assessed as attenuation of urotensin 2-induced increase in ear pinna temperature at 3 mg/kg, iv administered 15 mins prior to urotensin 2 challenge; type: functional, organism-based; set-up: dose 3 mg/kg
[11] = Inhibition of alpha1 adrenergic receptor at 10 uM
Summary of the method: (§1)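 Part of a contract panel of 50 receptors and ion channels. Each target was run as a binding assay with a reference ligand, with the test compound at 10 μM.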

[12] = biological target: T3, Muscarinic acetylcholine receptor M1 (Homo sapiens) (UniProt P11229); assay: Inhibition of human muscarinic M1 receptor at 10 uM
T3 sequence (whole entry): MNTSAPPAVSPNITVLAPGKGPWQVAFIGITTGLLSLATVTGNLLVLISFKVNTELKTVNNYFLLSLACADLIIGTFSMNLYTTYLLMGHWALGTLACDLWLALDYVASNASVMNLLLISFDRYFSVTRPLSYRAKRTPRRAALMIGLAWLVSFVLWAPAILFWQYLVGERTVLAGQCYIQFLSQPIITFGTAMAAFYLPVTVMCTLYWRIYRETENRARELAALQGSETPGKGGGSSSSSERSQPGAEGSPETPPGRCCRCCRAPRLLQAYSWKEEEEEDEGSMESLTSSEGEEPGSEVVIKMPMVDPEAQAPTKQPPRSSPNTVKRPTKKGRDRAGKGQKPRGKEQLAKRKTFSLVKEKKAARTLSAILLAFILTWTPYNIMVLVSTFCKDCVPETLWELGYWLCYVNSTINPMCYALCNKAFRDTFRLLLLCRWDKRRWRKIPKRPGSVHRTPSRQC

[13] = biological target: Muscarinic acetylcholine receptor M3 (Homo sapiens) (UniProt P20309); assay: Inhibition of human muscarinic M3 receptor at 10 uM
Sequence of Muscarinic acetylcholine receptor M3 (Homo sapiens) (P20309 whole entry, looked up): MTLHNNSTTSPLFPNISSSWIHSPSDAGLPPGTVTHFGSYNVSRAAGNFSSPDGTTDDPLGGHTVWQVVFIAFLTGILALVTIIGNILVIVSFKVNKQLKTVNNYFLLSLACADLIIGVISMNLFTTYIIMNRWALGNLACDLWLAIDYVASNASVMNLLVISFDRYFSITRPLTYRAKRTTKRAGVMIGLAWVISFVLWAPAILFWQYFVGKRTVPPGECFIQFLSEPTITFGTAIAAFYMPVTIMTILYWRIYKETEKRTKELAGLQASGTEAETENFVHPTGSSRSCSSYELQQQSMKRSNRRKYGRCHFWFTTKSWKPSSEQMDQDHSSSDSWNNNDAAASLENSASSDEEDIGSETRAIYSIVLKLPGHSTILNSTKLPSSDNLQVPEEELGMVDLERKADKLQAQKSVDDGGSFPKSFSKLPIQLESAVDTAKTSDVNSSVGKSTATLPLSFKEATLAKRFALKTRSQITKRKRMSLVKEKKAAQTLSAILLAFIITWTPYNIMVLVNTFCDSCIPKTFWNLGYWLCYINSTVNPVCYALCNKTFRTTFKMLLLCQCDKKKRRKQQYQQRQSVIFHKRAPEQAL

[14] = biological target: T4, 5-hydroxytryptamine receptor 1A (Homo sapiens) (UniProt P08908); assay: Inhibition of human 5HT1A receptor at 10 uM
T4 sequence (whole entry): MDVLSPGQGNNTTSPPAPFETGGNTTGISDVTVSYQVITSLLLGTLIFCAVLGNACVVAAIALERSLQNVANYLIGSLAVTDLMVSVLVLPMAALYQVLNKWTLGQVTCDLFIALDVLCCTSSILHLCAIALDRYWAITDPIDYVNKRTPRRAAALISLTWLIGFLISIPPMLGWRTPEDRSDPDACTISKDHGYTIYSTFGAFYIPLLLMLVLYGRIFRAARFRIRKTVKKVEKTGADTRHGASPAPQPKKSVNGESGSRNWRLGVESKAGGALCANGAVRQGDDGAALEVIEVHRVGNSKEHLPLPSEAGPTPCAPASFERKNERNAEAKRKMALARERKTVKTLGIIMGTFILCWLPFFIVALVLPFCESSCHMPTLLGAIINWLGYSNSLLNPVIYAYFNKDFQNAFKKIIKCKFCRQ

[15] = biological target: 5-hydroxytryptamine receptor 1B (Homo sapiens) (UniProt P28222); assay: Inhibition of 5HT1B receptor at 10 uM
Sequence of 5-hydroxytryptamine receptor 1B (Homo sapiens) (P28222 whole entry): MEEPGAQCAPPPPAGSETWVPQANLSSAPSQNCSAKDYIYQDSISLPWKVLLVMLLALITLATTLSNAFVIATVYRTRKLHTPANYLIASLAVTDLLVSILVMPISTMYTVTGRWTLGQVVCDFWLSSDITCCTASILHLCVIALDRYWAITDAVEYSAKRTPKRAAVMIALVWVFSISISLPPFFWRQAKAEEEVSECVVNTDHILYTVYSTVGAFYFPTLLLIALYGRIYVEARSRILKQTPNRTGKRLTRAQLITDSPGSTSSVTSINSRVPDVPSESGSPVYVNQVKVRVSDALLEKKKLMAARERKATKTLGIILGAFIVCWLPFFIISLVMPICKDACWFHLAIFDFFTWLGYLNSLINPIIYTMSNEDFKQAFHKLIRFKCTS

[16] = Inhibition of sodium channel site 2 at 10 uM; summary of the method: as §1
Aorta = assay: Vasorelaxant activity in Wistar rat thoracic aortic ring assessed as inhibition of contraction at 100 nM
[17] = in the assay text read “after 10 min” for “after 1 hr”

Row | Ki (Urotensin-2 receptor [2]) [nM] | IC50 (Urotensin-2 receptor [3]) [nM] | IC50 (Urotensin-2 receptor [7]) [nM] | Structure (SMILES) | further results
1 | 41 | 320 |  | Cc1cc(NC(=O)NCCN2CCC(O)(Cc3ccccc3)CC2)c2ccccc2n1 [PALOSURAN] | IC50 (Urotensin-2 receptor [1]; [17]): > 75000 nM
2 |  |  | 14 | CCN1CCN(c2cccc3c2[C@H]2CCC[C@H](c4ccc(OC)c(OC)c4)N2C3=O)CC1 | 
3 | < 5 |  |  | CCN1CCN(c2cccc3c2CN([C@H](CCCN(C)S(=O)(=O)c2cccs2)c2ccc(OC)c(OC)c2)C3=O)CC1 | 
4 | 310 |  | 1000 | COc1ccc(CN2C(=O)c3cccc(N4CCN(Cc5c(F)cccc5F)CC4)c3C2=O)cc1OC | half-life [4]: < 3 min
5 | 8 | 62 |  | CCN1CCN(c2cccc3c2CN([C@H](CCCNc2cncc(OC)n2)c2ccc(OC)c(OC)c2)C3=O)CC1 | IC50 (Urotensin-2 receptor [1]; [17]): 4 nM
6 |  | 500 |  | COc1ccc([C@@H](CCCN(C)S(=O)(=O)c2cccs2)N2Cc3c(cccc3N3CCN(C(C)C)CC3)C2=O)cc1OC | 
7 | 25 | 51 |  | CCN1CCN(c2cccc3c2CN([C@H](CCCNS(=O)(=O)c2cn(C)c(C)n2)c2ccc(OC)c(OC)c2)C3=O)CC1 | IC50 (Urotensin-2 receptor [1]): 23 nM
8 | 700 |  |  | COc1ccc(C(CN)N2C(=O)c3cccc(N4CCN([C@@H](C)c5ccccc5)CC4)c3C2=O)cc1OC (stereo not given in full) | IC50 (Urotensin-2 receptor [1]; [17]): 300 nM
9 | 270 |  | 120 | COc1ccc(C(CCNS(=O)(=O)c2cccs2)N2C(=O)c3cccc(N4CCN([C@H](C)c5ccccc5)CC4)c3C2=O)cc1OC (stereo not given in full) | 

The next lines start with the compound.

Row | Structure (SMILES) | Ki (Urotensin-2 receptor [2]) [nM] | IC50 (Urotensin-2 receptor [3]) [nM] | IC50 (Urotensin-2 receptor [7]) [nM] | further results
10 | COc1ccc([C@@H](CCCCNC(=O)OC(C)(C)C)N2C(=O)c3cccc(N4CCN([C@H](C)c5ccccc5)CC4)c3C2=O)cc1OC | > 10000 |  |  | IC50 (Urotensin-2 receptor [1]; [17]): 65000 nM
11 | CCN1CCN(c2cccc3c2CN([C@H](CCCNC(=O)c2cccs2)c2ccc(OC)c(OC)c2)C3=O)CC1 |  | 140 |  | 
12 | COc1ccc(CN2C(=O)c3cccc(N4CCN([C@H](C)c5ccccc5)CC4)c3C2=O)cc1OC |  | 1900 |  | half-life [4]: 29 min; bioavailability [5]: 33%; half-life [6]: 240 min
13 | COc1ccc(C(CNC(=O)OC(C)(C)C)N2C(=O)c3cccc(N4CCN([C@@H](C)c5ccccc5)CC4)c3C2=O)cc1OC (stereo not given in full) | 430 |  | 120 | 
14 | COc1ccc(C(CCCNS(=O)(=O)c2cccs2)N2C(=O)c3cccc(N4CCN([C@H](C)c5ccccc5)CC4)c3C2=O)cc1OC (stereo not given in full) |  | 250 |  | 
15 | COc1ccc(C(CNS(=O)(=O)c2cccs2)N2C(=O)c3cccc(N4CCN([C@@H](C)c5ccccc5)CC4)c3C2=O)cc1OC (stereo not given in full) | 290 |  |  | IC50 (Urotensin-2 receptor [1]; [17]): 75 nM
16 | COc1ccc([C@@H](CCCN(C)S(=O)(=O)c2cccs2)N2Cc3c(cccc3N3CCN(C)CC3)C2=O)cc1OC | < 6 |  |  | 
17 | CC(=O)N[C@H]1CSSC[C@@H](C(N)=O)NC(=O)[C@H](Cc2ccc3ccccc3c2)NC(=O)[C@H](CCCCN)NC(=O)[C@H](Cc2c[nH]c3ccccc23)NC(=O)[C@H](Cc2ccccc2)NC1=O (Ac-CFWK[2Nal]C-NH2; disulfide 1-6) |  |  |  | Ki (Urotensin-2 receptor [8]): 0.12 nM; EC50 (Urotensin-2 receptor [1]): 0.54 nM
18 | COc1ccc(C(CCNC(=O)OC(C)(C)C)N2C(=O)c3cccc(N4CCN([C@@H](C)c5ccccc5)CC4)c3C2=O)cc1OC (stereo not given in full) | 540 |  | 110 | 
19 | CCN1CCN(c2cccc3c2CN([C@H](CCCNc2cncc(Cl)n2)c2ccc(OC)c(OC)c2)C3=O)CC1 | 62 | 500 | 1 | 
20 | COc1ccc([C@@H](CCCNS(=O)(=O)c2ccc(Cl)s2)N2C(=O)c3cccc(N4CCN([C@H](C)c5ccccc5)CC4)c3C2=O)cc1OC |  |  | 1700 | 
21 | COc1ccc([C@@H](CCCN(C)S(=O)(=O)c2cccs2)N2Cc3c(cccc3N3CCN(C4CC4)CC3)C2=O)cc1OC |  | 1200 |  | 
22 | CCN1CCN(c2cccc3c2CN([C@H](CCCNS(=O)(=O)c2cccs2)c2ccc(OC)c(OC)c2)C3=O)CC1 |  |  |  | Activity (Rattus norvegicus [9]): Active; Activity (Rattus norvegicus [10]): Active; inhibition [11]: 68%; inhibition [12]: 65%; inhibition [13]: 55%; inhibition [14]: 93%; inhibition [15]: 66%; inhibition [16]: 59%; inhibition at 0.1 µM (Aorta): 74%
23 | COc1cc(Br)c(S(=O)(=O)Nc2ccc(C(F)(F)F)c(O[C@@H]3CCN(C)C3)c2)cc1OC |  |  |  | IC50 (Urotensin-2 receptor [1]; [17]): 34 nM; Activity (Rattus norvegicus [9]): Active; inhibition at 0.1 µM (Aorta): 97%
24 | COc1ccc(CN2C(=O)c3cccc(N4CCN(Cc5ccccc5)CC4)c3C2=O)cc1OC | 160 |  |  | half-life [4]: < 3 min
25 | COc1ccc([C@@H](CCCNS(C)(=O)=O)N2C(=O)c3cccc(N4CCN([C@H](C)c5ccccc5)CC4)c3C2=O)cc1OC | 1400 |  | 110 | 
26 | COc1ccc([C@@H](CCCNC(=O)c2cnoc2C)N2Cc3c(cccc3N3CCN([C@H](C)c4ccccc4)CC3)C2=O)cc1OC | 15 | 320 |  | IC50 (Urotensin-2 receptor [1]; [17]): 6 nM
